Source: ChEMBL document CHEMBL1156742, “Fluorinated rhodacyanine (SJL-01) possessing high efficacy for visceral leishmaniasis (VL)” (J Med Chem, 2010)
pIC50: −log10 of the molar value.

Legend:
[1] = Selectivity ratio of IC50 for rat L6 cells to IC50 for Leishmania donovani MHOM/ET/67/L82; assay type: ADME, cell-based; conditions: for selectivity ratio: L6 cells, read-out: Ratio IC50; for Ratio IC50: l6
Outline: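 Ratio of the L-6 cytotoxicity IC50 to the IC50 against axenic L. donovani amastigotes.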

Leishmania donovani [2] = experiment: Antileishmanial activity against Leishmania donovani MHOM/ET/67/L82 amastigotes infected in syrian golden hamster spleen after 72 hrs; assay type: functional, organism-based
Outline: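 Hamster-maintained spleen amastigotes were grown axenically at 37 °C, 5% CO2 in Cunningham SM medium, pH 5.4, with 10% FBS. 10^5 amastigotes per well were exposed to serial drug dilutions for 72 h. Alamar blue (resazurin) was added for 2 h more, and fluorescence read at ex 536/em 588 nm. IC50 was taken from the sigmoidal inhibition curve versus control.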

L6 = experiment: Cytotoxicity against rat L6 cells after 72 hrs by Alamar blue assay; assay type: cell-based
Outline: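 L-6 myoblasts were grown in RPMI 1640 with L-glutamine and 10% FBS at 37 °C, 5% CO2, seeded at 4×10^4 cells/well. After 24 h they were given serial drug dilutions for 72 h. Alamar blue was added for 2 h, and fluorescence read at ex 536/em 588 nm to give IC50.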

Leishmania donovani [3] = experiment: Antileishmanial activity against Leishmania donovani MHOM/ET/67/L82 infected in NMRI mouse macrophage assessed as reduction in parasite burden after 4 days by Giemsa staining; conditions: MHOM/ET/67/L82, 4 days
Leishmania donovani [4] = experiment: Antileishmanial activity against Leishmania donovani MHOM/ET/67/HU3 infected in BALB/c mouse at 50 mg/kg, ip for 5 days from day 7 postinfection measured after 14 days by Giemsa staining; assay type: functional; conditions: MHOM/ET/67/HU3, ip, route intraperitoneal
Outline: (§1)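 Female SPF BALB/c mice (6-8 weeks, ~20 g) infected iv via tail vein on day 0 with 1.5×10^7 hamster-spleen-derived amastigotes. Groups of five mice were treated once daily starting day 7. On day 14 the livers were weighed and Giemsa-stained smears prepared. Amastigotes were counted per 500 liver cells and expressed as amastigotes per liver cell × mg liver. % inhibition was calculated versus untreated mice.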

Leishmania donovani [5] = experiment: Antileishmanial activity against Leishmania donovani MHOM/ET/67/HU3 infected in BALB/c mouse at 15 mg/kg, sc for 5 days from day 7 postinfection measured after 14 days by Giemsa staining; assay type: functional, organism-based; design: dose 15 mg/kg; outline: as §1
Leishmania donovani [6] = experiment: Antileishmanial activity against Leishmania donovani MHOM/ET/67/HU3 infected in BALB/c mouse at 0.5 mg/kg, iv for 3 days from day 7 postinfection measured after 14 days by Giemsa staining; assay type: functional; outline: as §1
Leishmania donovani [7] = experiment: Antileishmanial activity against Leishmania donovani MHOM/ET/67/HU3 infected in BALB/c mouse at 1.5 mg/kg, iv for 3 days from day 7 postinfection measured after 14 days by Giemsa staining; assay type: functional; outline: as §1
Leishmania donovani [8] = experiment: Antileishmanial activity against Leishmania donovani MHOM/ET/67/HU3 infected in BALB/c mouse at 4.1 mg/kg, iv for 5 days from day 7 postinfection measured after 14 days by Giemsa staining; assay type: functional; outline: as §1
Leishmania donovani [9] = experiment: Antileishmanial activity against Leishmania donovani MHOM/ET/67/HU3 infected in BALB/c mouse at 0.2 mg/kg, iv for 5 days from day 7 postinfection measured after 14 days by Giemsa staining; assay type: functional; outline: as §1
Leishmania donovani [10] = experiment: Antileishmanial activity against Leishmania donovani MHOM/ET/67/HU3 infected in BALB/c mouse at 12.5 mg/kg, iv for 5 days from day 7 postinfection measured after 14 days by Giemsa staining; assay type: functional; outline: as §1
Leishmania donovani [11] = experiment: Antileishmanial activity against Leishmania donovani MHOM/ET/67/HU3 infected in BALB/c mouse at 1.3 mg/kg, iv for 5 days from day 7 postinfection measured after 14 days by Giemsa staining; assay type: functional; outline: as §1
Leishmania donovani [12] = experiment: Antileishmanial activity against Leishmania donovani MHOM/ET/67/HU3 infected in BALB/c mouse at 2 mg/kg, iv for 5 days from day 7 postinfection measured after 14 days by Giemsa staining; assay type: functional; outline: as §1
Leishmania donovani [13] = experiment: Antileishmanial activity against Leishmania donovani MHOM/ET/67/HU3 infected in BALB/c mouse at 50 mg/kg, po for 5 days from day 7 postinfection measured after 14 days by Giemsa staining; assay type: functional; outline: as §1
[14] = Leishmania donovani, MHOM/ET/67/L82, Spleen, 72 h

| Compound | selectivity ratio [1] | pIC50 (Leishmania donovani [2]; [14]) | pIC50 (L6; Rattus norvegicus, L6, 72 h) | other results |
| --- | --- | --- | --- | --- |
| CCn1c(=O)/c(=C/N=c2\scc(C)n2C)s/c1=C\c1sc2ccc(F)cc2[n+]1C | 91 | 6.74 | 4.78 | – |
| CCn1c(=O)/c(=C2\Sc3ccccc3N2C)s/c1=C\c1cccc[n+]1CC | 450 | 6.59 | 3.94 | – |
| CCN1C(=O)/C(=C/C=C2\Sc3ccccc3N2C)S/C1=N\c1sc2ccc(Cl)cc2[n+]1C | 757 | 7.55 | 4.67 | pIC50 (Leishmania donovani [3]): 7.10; inhibition in vivo at 50 mg/kg (Leishmania donovani [4]): 18.2% |
| D-gluconic acid, 2,4:2',4'-O-[oxybis-oxidostibylidyne]bis-, trisodium salt, nonahydrate | – | – | – | inhibition (Leishmania donovani [5]): 62% |
| CCn1c(=O)/c(=C/C=C2\Sc3ccccc3N2C)s/c1=C\c1sc2ccccc2[n+]1C | 75 | 6.97 | 5.10 | – |
| CCCN1C=CC=c2o/c(=C/C=c3\s/c(=C\c4sc5ccccc5[n+]4C)n(CC)c3=O)nc21 | 2 | 6.16 | 5.84 | – |
| CCn1c(=O)/c(=C/C=C2\Sc3ccccc3N2C)s/c1=C\c1sc2ccc(F)cc2[n+]1C.O=C([O-])/C=C\C(=O)O | – | – | – | Ratio IC50 [1]: 2870; pIC50 (Leishmania donovani [2]): 7.60; pIC50 (L6; l6): 4.14 |
| CCN1C(=O)/C(=C/C=C2\Sc3ccccc3N2C)S/C1=N\c1sc2ccccc2[n+]1C | 2990 | 7.28 | 3.81 | pIC50 (Leishmania donovani [3]): 5.33 |
| C[C@@H]1[C@H](O)[C@@H](C)/C=C/C=C/C=C/C=C/C=C/C=C/C=C/[C@H](O[C@@H]2O[C@H](C)[C@@H](O)[C@H](N)[C@@H]2O)C[C@@H]2O[C@](O)(C[C@@H](O)C[C@@H](O)[C@H](O)CC[C@@H](O)C[C@@H](O)CC(=O)O[C@H]1C)C[C@H](O)[C@H]2C(=O)O [AMPHOTERICIN B] | – | – | – | inhibition in vivo at 0.5 mg/kg (Leishmania donovani [6]): 78.6%; inhibition in vivo at 1.5 mg/kg (Leishmania donovani [7]): 95.5% |
| CCn1c(=O)/c(=C/C=c2\nc3c(o2)=CC=CN3C)s/c1=C\c1sc2ccccc2[n+]1C | 40 | 6.17 | 4.57 | – |
| CCn1c(=O)/c(=C/N=c2\sc(C)cn2C)s/c1=C\c1sc2ccc(F)cc2[n+]1C | 88 | 6.93 | 4.98 | – |
| CCCCCCCCCCCCCCCCOP(=O)([O-])OCC[N+](C)(C)C [MILTEFOSINE] | – | 6.37 | – | pIC50 (Leishmania donovani [3]): 6.09 |
| CN1/C(=C/C=c2\s/c(=C\c3sc4ccc(F)cc4[n+]3C)n(CCO)c2=O)Sc2ccccc21 | > 15 | 4.93 | < 3.77 | – |
| CCCCN1C=CC=c2o/c(=C/C=c3\s/c(=C\c4sc5ccccc5[n+]4CC)n(CCC)c3=O)nc21 | 99 | 7.68 | 5.68 | – |
| CCn1c(=O)/c(=C/C=C2\Sc3ccccc3N2C)s/c1=C\c1sc2ccc(F)cc2[n+]1C.[Cl-] | – | – | – | inhibition in vivo at 4.1 mg/kg (Leishmania donovani [8]): 97.2%; Ratio IC50 [1]: > 15000; pIC50 (Leishmania donovani [2]): 7.96; inhibition in vivo at 0.2 mg/kg (Leishmania donovani [9]): 16.1%; pIC50 (Leishmania donovani [3]): 6.45; inhibition in vivo at 12.5 mg/kg (Leishmania donovani [10]): 95.4%; inhibition in vivo at 50 mg/kg (Leishmania donovani [4]): 31.4%; pIC50 (L6; l6): < 3.76; inhibition in vivo at 1.3 mg/kg (Leishmania donovani [11]): 94.9% |
| CCn1c(=O)/c(=C/C=c2\nc3c(o2)=CC=CN3C)s/c1=C\c1sc2ccc(F)cc2[n+]1C | 27 | 5.98 | 4.55 | – |
| CCn1c(=O)/c(=C/N=c2n(C)c3ccccc3n2C)s/c1=C\c1sc2ccc(F)cc2[n+]1C | 627 | 6.89 | 4.09 | – |
| CCn1c(=O)/c(=C/N=c2\ccccn2C)s/c1=C\c1sc2ccc(F)cc2[n+]1C | 16 | 5.69 | 4.50 | – |
| CCn1c(=O)/c(=C/C=C2\Sc3ccccc3N2C)s/c1=C\c1sc2ccc(F)cc2[n+]1C.CS(=O)(=O)[O-] | – | – | – | inhibition in vivo at 2 mg/kg (Leishmania donovani [12]): 46.4%; Ratio IC50 [1]: 4225; pIC50 (Leishmania donovani [2]): 7.70; inhibition in vivo at 50 mg/kg (Leishmania donovani [13]): 28%; pIC50 (L6; l6): 4.07 |
